As a reminder, the bioavailability is dose-corrected exposure relative to a reference, in per cent.

The structures appear in SMILES notation. A value given as a limit tells only on which side of the number the result lay.

Series [1] is described as follows: Volume of distribution at steady state in Sprague-Dawley rat at 0.3 mg/kg, iv or 3 mg/kg, po and measured up to 24 hrs by LC-MS/MS analysis. The class given is ADME, organism-based. Particulars: in vivo, read-out: Vdss. In a few lines:
(§1)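 Each species was dosed IV at 0.3 mg/kg and PO as follows: mouse 10 mg/kg, rat 3, dog 3, monkey 1. Plasma PK parameters derived were CL, Vss, IV half-life and oral bioavailability (F%).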

A short description of series [2]: Volume of distribution at steady state in Beagle dog at 0.3 mg/kg, iv or 3 mg/kg, po and measured up to 24 hrs by LC-MS/MS analysis. The class given is ADME, organism-based, Canis lupus familiaris. Particulars: in vivo, read-out: Vdss. The essentials: as §1
Series [3] can be described thus: Volume of distribution at steady state in cynomolgus monkey at 0.3 mg/kg, iv or 1 mg/kg, po and measured up to 24 hrs by LC-MS/MS analysis. Type of series: ADME, organism-based, Macaca fascicularis. The conditions noted are these: in vivo, read-out: Vdss. In a few lines: as §1
A short description of series [4]: Oral bioavailability in CD-1 mouse at 10 mg/kg and measured up to 24 hrs by LC-MS/MS analysis. The class given is ADME, organism-based. The conditions noted are these: in vivo. The essentials: as §1
The nature of series [5]: Oral bioavailability in cynomolgus monkey at 1 mg/kg and measured up to 24 hrs by LC-MS/MS analysis. The class given is ADME, organism-based, Macaca fascicularis. The conditions noted are these: in vivo. In a few lines: as §1
Series [6] is described as follows: Oral bioavailability in Beagle dog at 3 mg/kg and measured up to 24 hrs by LC-MS/MS analysis. Type of series: ADME, organism-based, Canis lupus familiaris. The conditions noted are these: in vivo. The essentials:
as §1

The nature of series [7]: Oral bioavailability in Sprague-Dawley rat at 3 mg/kg and measured up to 24 hrs by LC-MS/MS analysis. Particulars: in vivo. Type of series: ADME, organism-based. In a few lines: as §1
Series [8] can be described thus: Volume of distribution at steady state in CD-1 mouse at 0.3 mg/kg, iv or 10 mg/kg, po and measured up to 24 hrs by LC-MS/MS analysis. The class given is ADME, organism-based. Particulars: in vivo, read-out: Vdss. In a few lines:
as §1

On to `COc1cc(OCc2ccnc(Nc3cnn(C)c3)n2)cc2sc(N[C@H]3CCCC[C@@H]3O)nc12`, for which the Vd was 3.4 L/kg in series [1], 3 L/kg in series [2], 0.45 L/kg in series [3] and 1 L/kg in series [8]. The bioavailability in series [4] was 100%; in series [5], 21%; in series [6] it was 37%; in series [7], 81%.
As for `Nc1nccc(COc2ccc3nc(N[C@@H]4CCCC[C@H]4O)sc3c2)c1Cl`, the Vd in series [1] turned out to be 0.75 L/kg; in series [2], 1.3 L/kg; in series [3] it was 0.6 L/kg; in series [8], 1.8 L/kg. For the same molecule, the bioavailability in series [4] was > 90%; in series [5] it was 72%; in series [6], 34%; in series [7] it was 67%.

The values are drawn from ChEMBL document CHEMBL4725356, “Discovery of IACS-9439, a Potent, Exquisitely Selective, and Orally Bioavailable Inhibitor of CSF1R” (J Med Chem, 2020).
